Data set [1] relates to Plasmodium falciparum. The data set is described as follows: Antimicrobial activity against Plasmodium falciparum 3D7 schizonts infected in human erythrocytes assessed as effect on parasitemia at 225 to 450 nM after 48 hrs by microscopy.
Data set [2] in a line: Cytotoxicity against human Hep2 cells after 72 hrs by Cell Titer Glo assay. Type of data set: cell-based, HEp-2. The conditions noted are these: read-out: ED50. The procedure, abridged: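 Cells seeded at 250 per well in DMEM with 5% fetal bovine serum. Compound added the next day, followed by 72 h culture to match the parasite proliferation assay. Viability read by Cell Titer Glo luminescence.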
In general terms: ATP-based viability assays read luminescence as a measure of living cells.

Data set [3] has as its system Plasmodium falciparum. The data set is described as follows: Binding affinity to Plasmodium falciparum PF08_0054 at 2.5 mM by LC/MS/MS analysis. In a few lines: (§1)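 P. falciparum parasite lysate was incubated with agarose-immobilized inhibitor and washed extensively. Retained proteins were eluted with urea, resolved by SDS-PAGE and identified by LC/MS/MS. In a competition arm, free inhibitor (2.5 mM) was added to the lysate before incubation with the beads under identical conditions.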

Data set [4] in a line: Cmax in BALB/c mouse at 20 mg/kg single oral dose after 24 hrs by LC/MS/MS analysis. The conditions noted are these: in vivo.
Data set [5] relates to Plasmodium falciparum. The data set is described as follows: Binding affinity to Plasmodium falciparum PF14_0517 at 2.5 mM by LC/MS/MS analysis. The procedure, abridged: as §1
In data set [6] the test system is Plasmodium falciparum. Description: Binding affinity to Plasmodium falciparum PFI0235w at 2.5 mM by LC/MS/MS analysis. In a few lines: as §1
Data set [7] has as its system Plasmodium falciparum. The data set is described as follows: Binding affinity to Plasmodium falciparum PFL1545c at 2.5 mM by LC/MS/MS analysis. The procedure, abridged: as §1
Data set [8] deals with Plasmodium falciparum. Description: Binding affinity to Plasmodium falciparum PF11_0037 at 2.5 mM by LC/MS/MS analysis. In a few lines:
as §1

In data set [9] the test system is Plasmodium falciparum. Description: Binding affinity to Plasmodium falciparum PF14_0096 at 2.5 mM by LC/MS/MS analysis. In a few lines:
as §1

In data set [10] the test system is Toxoplasma gondii. Description: Antimicrobial activity against Toxoplasma gondii […] infected in african green monkey BSC1 cells assessed as parasite invasion at 3.1 uM after 48 hrs by microscopy relative to control. Type of data set: functional, BSC-1.
The test system of data set [11] is Plasmodium falciparum. Description: Binding affinity to Plasmodium falciparum PF10_0153 at 2.5 mM by LC/MS/MS analysis. In a few lines: as §1
Data set [12] has as its system Plasmodium falciparum. The data set is described as follows: Antimicrobial activity against Plasmodium falciparum schizonts infected in human erythrocytes assessed as minimal effect on parasite cell cycle at 450 nM treated 24 hrs after release of ring stage by microscopy.
Data set [13] has as its system Plasmodium falciparum. Description: Antiplasmodial activity against Plasmodium falciparum 3D7 after 72 hrs by SYBR green assay. The conditions noted are these: 3D7, 72 h. Type of data set: functional, organism-based.
The subject of data set [14] is Plasmodium falciparum. Description: Upregulation of DNA replication gene expression in Plasmodium falciparum at 460 nM after 48 hrs by microarray analysis. Type of data set: functional, organism-based. The procedure, abridged: (§2)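 P. falciparum 3D7 was grown in human O+ erythrocytes. Heterogeneous, unsynchronized parasites were incubated with 460 nM compound for 24 or 48 h, then compared with untreated parasites on a full-genome microarray. Transcript changes were called by a statistical test.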

The nature of data set [15]: Plasma concentration in BALB/c mouse at 20 mg/kg single oral dose after 24 hrs by LC/MS/MS analysis.
Data set [16] deals with Plasmodium falciparum. Description: Antimicrobial activity against Plasmodium falciparum schizonts infected in human erythrocytes assessed as minimal effect on parasite cell cycle at 450 nM treated 12 hrs after release of ring stage by microscopy.
The test system of data set [17] is Plasmodium falciparum. Description: Binding affinity to Plasmodium falciparum MAL7P1.228 at 2.5 mM by LC/MS/MS analysis. In a few lines:
as §1

The subject of data set [18] is Plasmodium falciparum. Description: Binding affinity to Plasmodium falciparum PF14_0359 at 2.5 mM by LC/MS/MS analysis. The procedure, abridged: as §1
The nature of data set [19]: Half life in BALB/c mouse 20 mg/kg single oral dose by LC/MS/MS analysis. The conditions noted are these: in vivo.
For data set [20], the system named is Plasmodium falciparum. Description: Binding affinity to Plasmodium falciparum PFF0160c at 2.5 mM by LC/MS/MS analysis. The procedure, abridged: as §1
Data set [21] concerns Plasmodium falciparum. The data set is described as follows: Antiplasmodial activity against pyrimethamine-resistant Plasmodium falciparum HB3 after 72 hrs by SYBR green assay. In kind it is functional, organism-based. The conditions noted are these: HB3, 72 h. The procedure, abridged: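 Parasites grown in human O+ erythrocytes in RPMI with human serum and albumax. For the assay, serially diluted compounds were added to screening medium (RPMI, 4.16 mg/ml albumax) at 2.5% hematocrit and 0.3% parasitemia, then incubated 72 h in 93% N2/4% CO2/3% O2. DMSO served as baseline and uninfected erythrocytes as background. SYBR Green fluorescence was read at 520 nm to give EC50.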

Data set [22] has as its system Plasmodium yoelii. Description: Antiplasmodial activity blood stage Plasmodium yoelii infected in BALB/c mice (Mus musculus) assessed as delay in onset of parasitaemia at 10 mg/kg, perorally BID for 6 days measured after 6 days post infection by Peter's test. In kind it is functional, organism-based. On the set-up: dose 10 mg/kg.
For data set [23], the system named is Plasmodium falciparum. The data set is described as follows: Upregulation of proteasome gene expression in Plasmodium falciparum at 460 nM after 48 hrs by microarray analysis. Type of data set: functional, organism-based. In a few lines:
as §2

Data set [24] can be described thus: Cytotoxicity against CHO cells after 72 hrs by Cell Titer Glo assay. Type of data set: cell-based, Cricetulus griseus. The conditions noted are these: chinese hamster, read-out: ED50. In a few lines:
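Cells were seeded at 250 per well in DMEM with 5% FBS in 1,536-well plates, and compound was added the next day. Culture ran 72 h, matching the parasite proliferation assay. Viability was read by Cell Titer Glo luminescence, and EC50 was derived.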

Active and inactive are the calls of the source. The calls are words filed in the database; no cut-off is given here.

Consider `N[C@H]1CC[C@H](Nc2nc(Nc3ccc(C(=O)N4CCCCC4)cc3)c3ncn(-c4cccc(F)c4)c3n2)CC1` [PURFALCAMINE], for which the outcome in [1], in data set [12], in [14], in data set [16], in data set [22] and in data set [23] was Active. Moreover, the CC50 at 72 h in [2] was 7.24 µM; in data set [24] it was 12.3 µM. Also, the outcome in data set [3], in data set [5], in data set [6], in data set [7], in [8] and in [9] was inactive. Moreover, the result in data set [11], in data set [17], in [18] and in data set [20] was inactive. For the same compound, the Cmax (as a rule, the peak of the concentration-time curve) in data set [4] was 2600 nM. Also, the Activity in [10] is reported as 60%. Besides, the EC50 (commonly the concentration at which the effect is half-maximal) in [13] was 0.23 µM; in [21], 0.178 µM. The compound further displayed a concentration at 24 h in data set [15] of 23 nM. Also, the half-life (in general, the time in which the quantity being followed falls by half) in data set [19] was 3.1 h.

The record behind these values is ChEMBL document CHEMBL1212705, “Gene expression signatures and small-molecule compounds link a protein kinase to Plasmodium falciparum motility” (Nat Chem Biol, 2008).
